Assay results of several laboratories.
Compare with care: the assays were run in different laboratories.
Target: Serine/threonine-protein kinase TBK1 (TBK1, Homo sapiens, UniProt Q9UHD2)
Sequence (Q9UHD2 1-729, as in one of the studies): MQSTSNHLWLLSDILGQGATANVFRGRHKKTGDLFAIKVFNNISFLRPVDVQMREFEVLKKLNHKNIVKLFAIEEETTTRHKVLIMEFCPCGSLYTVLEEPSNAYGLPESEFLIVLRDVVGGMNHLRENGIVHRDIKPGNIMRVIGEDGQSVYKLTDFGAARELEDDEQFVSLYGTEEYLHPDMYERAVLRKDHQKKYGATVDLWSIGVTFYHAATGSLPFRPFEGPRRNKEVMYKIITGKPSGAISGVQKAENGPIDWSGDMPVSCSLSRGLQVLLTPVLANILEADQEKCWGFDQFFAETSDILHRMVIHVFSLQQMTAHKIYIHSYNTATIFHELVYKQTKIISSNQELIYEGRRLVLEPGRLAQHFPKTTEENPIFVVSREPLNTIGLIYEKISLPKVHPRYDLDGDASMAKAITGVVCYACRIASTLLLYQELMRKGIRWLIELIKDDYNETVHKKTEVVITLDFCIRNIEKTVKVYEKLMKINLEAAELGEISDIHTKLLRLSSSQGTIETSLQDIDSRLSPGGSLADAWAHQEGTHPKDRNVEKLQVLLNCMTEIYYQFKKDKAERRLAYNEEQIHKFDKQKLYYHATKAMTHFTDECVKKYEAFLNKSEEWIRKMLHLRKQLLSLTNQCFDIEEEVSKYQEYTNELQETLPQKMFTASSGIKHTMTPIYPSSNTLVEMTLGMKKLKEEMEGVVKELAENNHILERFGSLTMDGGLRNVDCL

Nc1ncc2c(n1)-c1c([nH]c3ccc(C#CC4CC4)cc13)CCCC2 — remaining binding (binding, competition with immobilised ligand; 1 µM): 88%
O=C(Nc1c[nH]nc1C(=O)NC1CCNCC1)c1cc(F)cc(F)c1 — remaining binding (binding, competition with immobilised ligand; 1 µM): 100%
COc1ncc2cc3ccccc3nc2c1C#N — remaining binding (cell-free assay, competition with immobilised ligand; 5 µM): 98%
C[C@@H]1CCN(c2nccc(-c3cnn4ncccc34)n2)C1 — remaining binding (binding; 1 µM): 63%
O=C(c1ccc(Nc2ncc(Cl)c(-c3cc4ccccc4s3)n2)cc1)N1CCC(N2CCCC2)CC1 — remaining binding (binding, competition with immobilised ligand; 1 µM): 11%
O=C(Nc1ccc(Oc2ccc(F)cc2)cc1)N1CCc2ncccc2[C@H]1c1ccc(F)cc1 — remaining binding (cell-free assay, competition with immobilised ligand; 1 µM): 81%
CN(c1nccc(-c2cnn3ncccc23)n1)C1CC1 — remaining binding (binding; 1 µM): 100%
CC(C)(O)c1cncc(-c2nc3ccc(F)cc3n2C2CC2)c1 — remaining binding (cell-free assay, competition with immobilised ligand; 1 µM): 72%
CN(C)c1ncc(F)c(-c2cnn3ncccc23)n1 — remaining binding (binding; 1 µM): 86%
COc1cnc(Nc2cccc(S(N)(=O)=O)c2)nc1N1CCN(c2ccccc2)CC1 — remaining binding (binding, competition with immobilised ligand; 1 µM): 61%
C[C@@H](c1ccc(-n2cnc3c(N)ncnc32)cc1)N1CCc2nn(C)c(Cc3ccccc3)c2C1=O — remaining binding (binding, competition with immobilised ligand; 0.1 µM): 98%
CC(=O)N1CCC(c2ccc(C(=O)NC(=N)N)cc2C(F)(F)F)CC1 — remaining binding (cell-free assay, competition with immobilised ligand; 1 µM): 100%
O=C(NCCCN1CCOCC1)c1ccc(Nc2ncc(Cl)c(-c3ccc(Cl)s3)n2)cc1 — remaining binding (binding, competition with immobilised ligand; 1 µM): 23%
c1cnn2ncc(-c3ccnc(N4CCC45COC5)n3)c2c1 — remaining binding (binding; 1 µM): 41%
O=C(NCCCN1CCOCC1)c1ccc(Nc2nccc(-c3cc4ccccc4s3)n2)cc1 — remaining binding (binding, competition with immobilised ligand; 1 µM): 70%
CS(=O)(=O)N1CCCC(NC(=O)[C@H](CCC2CCCCC2)NC(=O)c2ccc(CNC(=O)c3cnc4ccccn34)cc2)C1 (stereo partly drawn) — remaining binding (cell-free assay, competition with immobilised ligand; 0.1 µM): 75%
FC(F)(F)Oc1cccc(-c2cnc3ccc(-c4ccncc4)nn23)c1 — remaining binding (binding, competition with immobilised ligand; 5 µM): 54%
N[C@@H]1CCN(c2nccc(-c3cnn4ncccc34)n2)C1 — remaining binding (binding; 1 µM): 97%
O=C(O)[C@@H]1[C@@H](Cn2nnc3ccccc3c2=O)CC[C@H]1C(=O)c1ccc(OCCC2CCOCC2)cc1 — remaining binding (cell-free assay, competition with immobilised ligand; 1 µM): 100%
Cc1cnn2ncc(-c3ccnc(N(C)C)n3)c2c1 — remaining binding (binding; 1 µM): 82%
CC1=C(C#N)C(c2ccc3c(c2)c(NC(=O)c2ccccc2C)nn3C)C(C#N)=C(C)N1 — remaining binding (cell-free assay, competition with immobilised ligand; 1 µM): 69%
